{"source": "paper PMC12667952", "about": "(bioRxiv, 2025)", "key": {"[1]": {"target": "T1, hGlyT2^W215F (Homo sapiens, UniProt Q9Y345, W215F)", "T1 sequence (Q9Y345 1-797 W215F)": "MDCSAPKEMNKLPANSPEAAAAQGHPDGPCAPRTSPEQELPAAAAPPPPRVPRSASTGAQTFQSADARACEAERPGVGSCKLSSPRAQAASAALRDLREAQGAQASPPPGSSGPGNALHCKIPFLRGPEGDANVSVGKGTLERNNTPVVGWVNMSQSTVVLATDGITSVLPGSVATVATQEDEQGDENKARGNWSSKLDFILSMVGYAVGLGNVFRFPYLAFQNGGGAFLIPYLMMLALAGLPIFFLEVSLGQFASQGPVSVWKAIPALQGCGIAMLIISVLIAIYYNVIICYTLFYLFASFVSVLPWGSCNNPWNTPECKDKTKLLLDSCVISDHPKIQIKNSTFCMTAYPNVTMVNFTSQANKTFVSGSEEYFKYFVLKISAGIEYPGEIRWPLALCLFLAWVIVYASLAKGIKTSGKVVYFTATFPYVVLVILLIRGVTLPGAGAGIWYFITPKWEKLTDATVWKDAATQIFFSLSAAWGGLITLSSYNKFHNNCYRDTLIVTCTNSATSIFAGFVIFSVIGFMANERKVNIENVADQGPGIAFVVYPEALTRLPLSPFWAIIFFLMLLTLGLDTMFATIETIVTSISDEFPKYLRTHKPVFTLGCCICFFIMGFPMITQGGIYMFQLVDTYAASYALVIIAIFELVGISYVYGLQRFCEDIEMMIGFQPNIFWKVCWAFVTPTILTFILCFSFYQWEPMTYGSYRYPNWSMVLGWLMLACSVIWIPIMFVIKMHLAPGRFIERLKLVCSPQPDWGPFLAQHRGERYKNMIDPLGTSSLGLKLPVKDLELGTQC", "assay": "Reversibility", "assay_type": "cell-based"}, "[2]": {"system": "histamine (H1)", "assay": "Cerep panel off-target selectivity screen, H1", "assay_type": "binding", "conditions": "1 × 10^-5 M"}, "[3]": {"system": "adrenergic receptors", "assay": "Cerep panel off-target selectivity screen, adrenergic receptors", "assay_type": "binding", "conditions": "1 × 10^-5 M"}, "[4]": {"target": "T2, hGlyT2^D633E (Homo sapiens, UniProt Q9Y345, D633E)", "T2 sequence (Q9Y345 1-797 D633E)": "T1 sequence (Q9Y345 1-797 W215F) with F215W, D633E", "assay_type": "cell-based"}, "[5]": {"target": "T3, hGlyT2^WT (Homo sapiens, UniProt Q9Y345)", "T3 sequence (Q9Y345 1-797)": "T1 sequence (Q9Y345 1-797 W215F) with F215W", "assay": "Sodium dependence of inhibition of glycine transport currents", "assay_type": "cell-based", "conditions": "300 μM glycine"}, "[6]": {"system": "CCI mice", "assay": "Mechanical allodynia", "assay_type": "in vivo, mouse", "conditions": "for Peak reduction of response rate to von Frey stimulus: 3 hours", "how_it_was_run": "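CCI mice tested 14 days after surgery. […] A single 0.4 g von Frey filament (about 15% response in naïve mice) applied to the left hind plantar surface until it bent. Response rate recorded after dosing.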"}, "[7]": {"system": "naïve, uninjured mice", "assay": "Respiratory function by whole-body plethysmography", "assay_type": "in vivo, mouse", "how_it_was_run": "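Whole-body plethysmography on naïve, uninjured mice in two parallel chambers linked to a pressure transducer. Mice briefly removed for injection, then returned. Breathing recorded for 5 min at 30, 60, 90, 120 and 180 min post-injection. Frequency, tidal volume and minute volume averaged and normalised to % baseline. […] Two-way ANOVA with Dunnett's test.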"}}, "note": "Substitutions are numbered along the chain they refer to.", "data": [{"compound": "CN(C)C1(CNC(=O)c2ccc3c(c2)CCN3C(=O)c2ccccc2)CCOCC1", "note": "[RPI-GLYT2–82, 1-benzoyl-N-((4-(dimethylamino)tetrahydro-2H-pyran-4-yl)methyl)indoline-5-carboxamide]", "values": [{"measurement": "Washout of inhibitor from hGlyT2^W215F", "setting": "[1]", "value": "almost immediate"}, {"measurement": "Activity at histamine H1", "setting": "[2]", "value": "inactive"}, {"measurement": "Activity at adrenergic receptors", "setting": "[3]", "value": "inactive"}, {"measurement": "IC50", "setting": "[4]", "value": "> 10000", "unit": "nM"}, {"measurement": "Reduction in potency of inhibition, D633E versus WT", "setting": "[4]", "value": "> 18", "unit": "fold"}, {"measurement": "IC50", "setting": "[5]; IC50 at 20 mM Na+, 20 mM Na+, choline chloride substitute", "value": 159, "unit": "nM"}, {"measurement": "IC50", "setting": "[5]; IC50 at 100 mM Na+, 100 mM Na+", "value": 279, "unit": "nM"}, {"measurement": "Peak reduction of response rate to von Frey stimulus", "setting": "[6]; CCI mice, 50 mg/kg i.p.", "value": 30, "unit": "%"}, {"measurement": "Peak reduction of response rate to von Frey stimulus", "setting": "[6]; CCI mice, 100 mg/kg i.p.", "value": 42, "unit": "%"}, {"measurement": "Time of maximum efficacy, mechanical allodynia", "setting": "[6]; CCI mice, 50 and 100 mg/kg i.p.", "value": "between 90 minutes and 3 hours post-administration"}, {"measurement": "Efficacy at alleviating mechanical allodynia compared to pregabalin", "setting": "[6]; pregabalin 50 mg/kg", "value": "not as efficacious"}, {"measurement": "Respiration frequency, minute volume (MVb), tidal volume (TVb)", "setting": "[7]; 50 mg/kg", "value": "did not change"}, {"measurement": "Respiratory frequency, MVb and TVb", "setting": "[7]; 250 mg/kg, frequency and MVb first hour, TVb first 30 minutes", "value": "transient changes"}]}]}
